Source: PubChem (The Scripps Research Institute Molecular Screening Center)
Fam108B counter: counter-screen for RBBP9 inhibitors: inhibitors of mouse Fam108B; recombinant Fam108B, FP-Rh probe fluorescence polarization; inhibition, % at 9.51 µM; 300,000 tested, 0.33% active;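 active = inhibition above the screen mean inhibition plus 3 SD, computed separately per campaign, cut at about 18% in these data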;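 also: inhibitors lower polarization as less probe binds the enzyme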
PAD4 FP inh: inhibitors of human PAD4; Q9UM07; inhibition, % at 6.36 µM; AID 485272; 330,000 tested, 0.41% active; recombinant PAD4, RCA probe fluorescence polarization;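 active = percent inhibition above a cutoff equal to the mean of all tested compounds plus 3 SD, cut at about 15% in these data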;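 also: 0% = PAD4 with RCA probe and DMSO and 100% = probe without PAD4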
LYPLA2 inh: counter-screen for PME1 inhibitors: inhibitors of human LYPLA2; O95372; inhibition, % at 5.9 µM; 320,000 tested, 0.38% active; recombinant LYPLA2, FP-Rh probe fluorescence polarization; AID 2177;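 active = inhibition above the screen-wide mean plus 3 SD, limit set per campaign, cut at about 26% in these data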;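 also: 0% = LYPLA2 with DMSO and 100% = wells lacking LYPLA2 enzyme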
LYPLA1 counter: counter-screen for PME1 inhibitors: inhibitors of human LYPLA1; O75608; recombinant LYPLA1, FP-Rh probe fluorescence polarization; inhibition, % at 5.9 µM; 320,000 tested, 0.16% active;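 active = inhibition above the mean of all tested compounds plus 3 SD, set per campaign, cut at about 14% in these data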;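 also: inhibitors block serine hydrolase probe labeling of LYPLA1 so polarization falls; 0% = enzyme with DMSO and 100% = wells lacking LYPLA1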
PME-1 primary: PME-1 (human) inhibition; inhibition, % at 5.9 µM; recombinant PME-1, FP-Rh probe fluorescence polarization; 320,000 tested, 0.53% active; Q9Y570; AID 2130;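 active = inhibition above the campaign mean of all compounds plus 3 SD, cut at about 26% in these data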;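 also: competitive labeling of PME-1 active site by serine hydrolase directed probe; 0% = PME-1 with DMSO and 100% = wells lacking PME-1 enzyme; inhibitors block probe labeling so polarization falls and inhibition rises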
Target sequence (Q9Y570 whole entry, looked up): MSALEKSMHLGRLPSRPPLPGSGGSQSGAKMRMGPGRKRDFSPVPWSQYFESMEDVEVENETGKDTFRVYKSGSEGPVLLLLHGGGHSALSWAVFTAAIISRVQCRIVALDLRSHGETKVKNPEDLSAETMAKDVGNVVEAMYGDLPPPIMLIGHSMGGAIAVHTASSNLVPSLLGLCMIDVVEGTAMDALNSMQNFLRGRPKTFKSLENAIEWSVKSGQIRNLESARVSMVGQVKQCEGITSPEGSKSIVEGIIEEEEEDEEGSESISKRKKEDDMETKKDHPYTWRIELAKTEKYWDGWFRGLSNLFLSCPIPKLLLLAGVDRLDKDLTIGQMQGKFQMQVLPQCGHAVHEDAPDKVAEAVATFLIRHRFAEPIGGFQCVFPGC
RBBP9 inh: inhibitors of human serine hydrolase RBBP9; O75884; recombinant RBBP9, FP-Rh probe fluorescence polarization; inhibition, % at 7.94 µM; 220,000 tested, 0.2% active; AID 1515;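 active = inhibition above the campaign mean of all tested compounds plus 3 SD, cut at about 14% in these data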;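 also: plate controls were DMSO wells with RBBP9 for no effect and wells lacking RBBP9 protein for full effect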
Target sequence (O75884 whole entry, looked up): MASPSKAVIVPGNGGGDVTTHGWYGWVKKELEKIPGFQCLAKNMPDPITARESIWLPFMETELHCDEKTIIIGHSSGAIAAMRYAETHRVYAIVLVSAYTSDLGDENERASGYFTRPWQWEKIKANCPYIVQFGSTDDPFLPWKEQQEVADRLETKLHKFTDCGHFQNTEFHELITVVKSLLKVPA
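Test system: recombinant human RBBP9. Quantity: 2.5 µM RBBP9 dispensing solution, before mixing. Detection: FP readout at 525/598 nm. Reagent: Serine-hydrolase probe FP-Rh, 375 nM pre-mixing. Measure: % inhibition. Control set: DMSO-treated enzyme wells and wells lacking RBBP9. Buffer or medium: Tris-NaCl-Pluronic buffer, pH 8.0. Times: preincubation 30 min plus labeling 45 min at 25 °C.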
LYPLA1 confirm: LYPLA1 (human) inhibition, confirmation counter-screen. shares compounds with LYPLA1 counter. recombinant LYPLA1, FP-Rh probe fluorescence polarization. inhibition, % at 5.9 µM. 480 tested, 69% active;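 active = mean inhibition across replicates above the hit cutoff set in the primary screen, cut at about 15% in these data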;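 also: loss of FP-Rh probe labeling of LYPLA1 seen as lower polarization; 0% = LYPLA1 with DMSO and 100% = wells lacking LYPLA1 enzyme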
Numbers without * were called inactive; nt = not tested or not shown. Shown are actives, neighbours in structure and some others; about 1.3% of the full set was active somewhere.

SMILES	Fam108B counter	PAD4 FP inh	LYPLA2 inh	LYPLA1 counter	PME-1 primary	RBBP9 inh	LYPLA1 confirm
O=C1CC(NS(=O)(=O)c2cccnc2)CN1c1ccccc1 (configuration not stated)	3	2	1	-1	-2	nt	nt
COc1ccc(/C=C2/Sc3ccc(C(=O)NCCCN4CCOCC4)cc3NC2=O)cc1OC	-4	-3	7	37*	15	nt	67*
COc1cc2[nH]c(=O)n(CCCCCC(=O)N3CC=C(c4ccccc4)CC3)c(=O)c2cc1OC	-7	4	21	17*	-2	-8	18*
COc1cc(NC(=O)Nc2ccc(Cl)c(Cl)c2)c(C(=O)O)cc1OC	5	0	9	20*	18	8	18*
O=C(CSc1n[nH]c(=O)[nH]c1=O)Nc1ccc2c(c1)C(=O)c1ccccc1C2=O	12	1	16	14*	8	-8	5
CCN(CC)C(=O)c1ncn(C)c1C(=O)N(CC)CC	nt	-1	nt	nt	nt	nt	nt
COc1ccc(C(C(=O)NC(C)(C)C)N(C(=O)Cn2nnc3ccccc32)c2cccc(C(C)=O)c2)cc1O (configuration not stated)	-3	3	0	-1	-3	-5	nt
C/C=C(\C)C(=O)NCCN1C2=NC[C@H](C(C)C)N2C[C@H]1Cc1ccc(O)cc1	2	2	6	4	4	-6	nt
COc1ccccc1C(=O)NCC(=O)N=Nc1c(O)n(C(C)C)c2ccccc12	1	2	-8	20*	5	nt	27*
Cc1cc(C)cc(C(=O)Nc2ccncc2)c1	-6	-3	-5	2	5	nt	nt
O=C(CCNS(=O)(=O)c1cccs1)N1CCN(c2cccc(Cl)c2)CC1	-3	0	9	-1	1	nt	nt
COc1ccc([N+](=O)[O-])cc1NC(=O)C(C)N1CCN(C(=O)c2ccco2)CC1 (configuration not stated)	-4	-4	-2	16*	-5	-2	22*
Cc1ccc(NCN2C(=O)C3C4C=CC(C4)C3C2=O)cc1 (configuration not stated)	0	0	0	1	0	2	nt
COCCn1c(=O)[nH]c2cc(C(=O)N3CCN(c4cccc(Cl)c4)CC3)ccc2c1=O	-3	3	-8	52*	-1	nt	1
COc1cc(S(=O)(=O)NCc2ccccc2)ccc1-n1cnnn1	-1	2	5	15*	4	nt	2
N#CC1(C#N)C(c2ccccc2)OC23CCCCC2C1(C#N)C(=N)O3 (configuration not stated)	16	12	4	9	9	8	nt
CC(C)Sc1nnc([C@H](Cc2c[nH]c3ccccc23)NC(=O)OC(C)(C)C)o1	1	6	5	46*	-6	6	2
Cc1ccc(C)c(S(=O)(=O)NCCCc2ccccc2)c1	-2	1	0	0	-5	nt	nt
CN(C)C(=O)C1CCC(=O)N1Cc1cccs1 (configuration not stated)	0	2	-3	1	1	7	nt
O=C1C(Cc2c[nH]c3ccccc23)NC(=S)N1Cc1ccccc1 (configuration not stated)	4	-4	-7	38*	2	3	1
O=C(NCc1cccc(C(F)(F)F)c1)N1CCN(S(=O)(=O)c2ccccc2F)CC1	-2	-2	4	2	2	nt	nt
CCS(=O)(=O)N1Cc2ccccc2CC1C(=O)N(C)CC(=O)Nc1ccc(F)c(F)c1F (configuration not stated)	-2	4	1	1	2	nt	nt
CC(C)N(C(=O)COC(=O)c1ccc(O)cc1)C(C)C	0	-1	-3	-1	-1	4	nt
Cc1nc2ccc(C(=O)Nc3cccc([N+](=O)[O-])c3)cc2s1	3	-7	-4	15*	-1	-4	22*
CCN(CC)S(=O)(=O)c1cccc(-c2nnc(SCCOc3ccccc3C)o2)c1	-1	0	-8	29*	-1	-13	34*
SMILES	Fam108B counter	PAD4 FP inh	LYPLA2 inh	LYPLA1 counter	PME-1 primary	RBBP9 inh	LYPLA1 confirm
CC(C)c1ccc(-c2csc3ncnc(N4CCN(C)CC4)c23)cc1	2	-2	-6	1	6	nt	nt
CCC(C)(C(=O)NC1CCCC1)N(C(=O)CC1NC(=O)NC1=O)c1c(C)n(C)n(-c2ccccc2)c1=O (configuration not stated)	1	3	-3	-2	-2	-7	nt
Cn1c(=O)[nH]c2nnc(-c3ccc(Cl)c(Cl)c3)nc2c1=O	6	-2	3	14*	14	-1	24*
CS(=O)(=O)N(CC(=O)Nc1ccc(S(=O)(=O)N2CCOCC2)cc1)c1cccc(F)c1	6	-3	3	1	-7	-2	nt
COc1ccc(NC(=O)CCOc2ccccc2C)cc1S(=O)(=O)N1CCCCC1	1	-3	6	1	7	nt	nt
O=C(COC(=O)CCc1ccc(S(=O)(=O)N2CCOCC2)cc1)NC(=O)NC1CCCCC1	-3	-1	8	1	5	-3	nt
Cc1cccc2c3c([nH]c12)CCNC3	4	1	1	0	2	nt	nt
Cc1ccc(OCc2cc(C(=O)N(C)Cc3cnn(-c4ccccc4C)c3)no2)cn1	4	-2	14	27*	-16	nt	29*
CC(=O)Nc1ccc(S(=O)(=O)Nc2ccc(Cc3ccncc3)cc2)cc1	4	-1	9	41*	0	nt	54*
Cc1coc2c(C)c3oc(=O)c(CCC(=O)N[C@@H](C)C(=O)N[C@@H](Cc4ccccc4)C(=O)O)c(C)c3cc12	-2	0	12	-1	-10	nt	nt
COc1ccc(Cl)cc1NC(=O)CN1CCC(n2nnc3ccccc32)CC1	2	2	-3	15*	2	1	19*
O=C(Nc1cc(Cl)ccc1N1CCOCC1)c1cnccn1	2	0	1	-2	-13	-3	nt
COc1ccccc1C(=O)Nc1ccc2c(c1)nc1n2CCN(Cc2ccccc2)C1	1	-3	11	28*	-18	-7	4
CC1(C2CC2)NC(=O)N(CC(=O)Nc2ccc(SC(F)F)cc2)C1=O (configuration not stated)	nt	-3	nt	nt	nt	nt	nt
CC(=O)c1cccc(NS(=O)(=O)c2ccc(N/C=C/C(=O)c3ccc(F)cc3)cc2)c1	6	-6	-12	-14	8	-8	nt
CCCCOCCCNS(=O)(=O)c1ccccc1	3	1	9	3	-7	-1	nt
Cc1noc(NS(=O)(=O)c2ccc(N/C=C\C(=O)c3ccc(Br)cc3)cc2)c1C	3	-2	8	16*	10	-13	34*
COC(=O)COC(=O)c1ccc(O)cc1	-2	-2	3	15*	-4	-8	2
O=C(CN1CCN(C(=O)c2ccco2)CC1)Nc1cc(Cl)ccc1Cl	2	-4	16	82*	7	2	85*
